TDP2 inh: human TDP2 enzyme inhibitors, primary screen, biochemical, epi absorbance, recombinant enzyme. AID 720702, 2013. inhibition, % at 12.8 µM. T5PNP hydrolysis, p-nitrophenol absorbance 415 nm. 0.34% of 370,000 active;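 active = inhibition above the mean of all tested compounds plus 3 SD, set per campaign, cut at about 25% in these data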;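 also: 0% = DMSO with enzyme and 100% = buffer with substrate but no TDP2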
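test system = human TDP2 enzyme | input = TDP2 enzyme at 120 nM final | medium = 50 mM Tris-HCl pH 7.5 with Mg2+, KCl, DTT, BSA | also added = T5PNP substrate, 5 mM | times = 2 h at 37 °C | technique = epi absorbance | benchmarks = high control without enzyme, low control DMSO plus TDP2 | replication = each compound tested once, singlicate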
MBD2 inh: inhibitors of MBD2 binding to methylated DNA, primary screen, biochemical, TR-FRET, DNA-binding domain, human | Methyl-CpG-binding domain protein 2 (Homo sapiens), Q9UBB5 | MBD2 binding to methylated oligonucleotide | inhibition, % at 4.4 µM | 0.31% of 370,000 active | AID 686964, 2013; in the data active = inhibition above about 13%
Tn6 DDE FP: inhibitors of Tn6 peptide binding to fibrin DD(E), primary screen, biochemical, fluorescence polarization, human fibrin, Tn6 probe | Fibrinogen beta chain (Homo sapiens), P02675 | 0.21% of 370,000 active | inhibition, % at 8.3 µM | Fibrin DD(E) TRITC-Tn6 fluorescence polarization displacement;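 active = inhibition above a per-campaign cutoff: mean of compounds within control limits plus 3 SD, cut at about 15% in these data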;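 also: 0% = median of all compound wells on the plate and 100% = blocking peptide control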
LEDGF integ inh: blockers of LEDGF/p75-dependent integrase strand transfer – biochemical, TR-FRET, high throughput, primary screen; HIV-1 integrase (with human LEDGF/p75); TR-FRET IN-LEDGF/p75 DNA integration, Eu/Cy5; inhibition, % at 3.7 µM; 0.64% of 370,000 active;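 active = inhibition above the screen-wide mean plus 3 SD, cut at about 13% in these data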;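 also: signal is the Cy5 over europium emission ratio at 671 and 618 nm; 0% = plate median of compound wells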
DDE Tn7 FP inh: inhibitors of Tn7 peptide binding to fibrin DD(E), primary screen, biochemical, fluorescence polarization, human fibrin, Tn7 probe | FP displacement of FITC-Tn7 peptide from fibrin DD(E); 0% = median of compound wells per plate | inhibition, % at 8.3 µM | AID 720508, 2013 | 0.13% of 370,000 active | Fibrinogen beta chain (Homo sapiens), P02675;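 active = inhibition above the mean of compounds falling within the control limits plus 3 SD of them, cut at about 14% in these data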;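 also: 0% = plate median of compound wells and 100% = 10 µM Aha-Tn7 peptide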
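Test system – human fibrin DD(E) · Times – 10 min preincubation, 3 h with tracer, room temperature · Detection – fluorescence polarization of the labelled Tn7 tracer · Measure – percent inhibition normalized to high-control wells · Benchmarks – high control wells with 10 µM unlabelled Aha-Tn7 peptide (full inhibition) · Repeats – singlicate testing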
UHRF1 MBD2 ctr: UHRF1 methylated DNA binding inhibitors, primary screen, counter-screen for MBD2 inhibitor project, biochemical, TR-FRET, human UHRF1, single concentration; 0.75% of 370,000 active; inhibition, % at 4.4 µM; AID 687016, 2013; E3 ubiquitin-protein ligase UHRF1 (Homo sapiens), Q96T88; UHRF1 binding to methylated oligo; in the data active = inhibition above about 21%;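 also: UHRF1 SRA domain binding a hemimethylated CpG hairpin DNA probe; 0% = median of test compound wells and 100% = reference inhibitor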
Target sequence (Q96T88 whole entry, looked up, the tested form may be a part): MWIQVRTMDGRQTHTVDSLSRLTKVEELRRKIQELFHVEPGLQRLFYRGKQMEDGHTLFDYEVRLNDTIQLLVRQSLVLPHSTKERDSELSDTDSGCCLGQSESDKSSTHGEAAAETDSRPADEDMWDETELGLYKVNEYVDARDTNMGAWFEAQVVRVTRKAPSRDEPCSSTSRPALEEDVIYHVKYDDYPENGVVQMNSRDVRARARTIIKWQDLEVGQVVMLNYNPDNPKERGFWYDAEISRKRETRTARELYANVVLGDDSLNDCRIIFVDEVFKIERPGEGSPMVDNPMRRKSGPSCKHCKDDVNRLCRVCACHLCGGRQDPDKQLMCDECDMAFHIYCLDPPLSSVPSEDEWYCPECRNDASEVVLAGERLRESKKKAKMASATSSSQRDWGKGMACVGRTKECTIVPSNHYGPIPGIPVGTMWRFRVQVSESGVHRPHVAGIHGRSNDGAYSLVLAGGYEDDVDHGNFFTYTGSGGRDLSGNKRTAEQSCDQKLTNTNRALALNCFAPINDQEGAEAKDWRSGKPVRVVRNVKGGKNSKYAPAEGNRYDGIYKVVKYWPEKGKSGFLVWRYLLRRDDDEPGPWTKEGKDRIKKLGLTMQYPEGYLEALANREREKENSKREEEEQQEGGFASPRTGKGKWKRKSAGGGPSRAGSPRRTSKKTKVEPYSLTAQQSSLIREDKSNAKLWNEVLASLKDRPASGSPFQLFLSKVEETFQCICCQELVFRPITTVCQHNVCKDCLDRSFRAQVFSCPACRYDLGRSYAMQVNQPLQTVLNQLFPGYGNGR
UHRF1 DNA bind: UHRF1 methylated DNA binding inhibitors, counter-screen for MBD2 inhibitor project, biochemical, TR-FRET, human UHRF1 | shares compounds with MBD2 inh | UHRF1 binding to methylated oligonucleotide | inhibition, % at 4.4 µM | 25% of 1,000 active | AID 720530, 2013; in the data active = inhibition above about 21%;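 also: UHRF1 SRA domain binding a labeled hemimethylated CpG hairpin DNA; 0% = vehicle only and 100% = reference inhibitor with vehicle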
MBD2 DBD conf: inhibitors of MBD2 binding to methylated DNA, confirmation, biochemical, TR-FRET, DNA-binding domain, human | shares compounds with MBD2 inh | TR-FRET MBD2-DBD binding to methylated oligonucleotide | inhibition, % at 4.4 µM | 26% of 1,000 active | AID 720531, 2013
DDE Tn6 FP ctr: counter-screen for inhibitors of Tn6 peptide binding to fibrin DD(E). shares compounds with Tn6 DDE FP. TRITC-Tn6 fluorescence polarization displacement; 0% = median of compound wells, not DMSO. inhibition, % at 8.3 µM. 2% of 680 active. AID 720621;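 active = inhibition above the mean of test compounds lying between the control limits plus 3 SD of those, cut at about 14% in these data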;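 also: 0% = median of compound wells and 100% = wells with Aha-Tn7 blocking peptide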
Tn6 DDE conf: inhibitors of Tn6 peptide binding to fibrin DD(E), confirmation, biochemical, fluorescence polarization, human fibrin, Tn6 probe. 10% of 680 active. FP displacement of TRITC-Tn6 peptide from DD(E); 0% = per-plate median of test wells. inhibition, % at 8.3 µM. AID 720631, 2013. shares compounds with Tn6 DDE FP;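 active = inhibition above the mean of compounds lying within the control limits plus 3 SD, cut at about 16% in these data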;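 also: 100% = high control wells holding a competing inhibitor peptide at 10 µM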
IN multimer up: HIV-1 IN multimer formation enhancers, counter-screen for LEDGF/p75 integration inhibitor project, biochemical, TR-FRET; shares compounds with LEDGF integ inh; TR-FRET HIV-1 integrase multimerization; activation, % at 7.7 µM; 17% of 2,000 active; in the data active = activation above about 8.9%
TRFRET interf: TR-FRET optical interference artefacts, confirmation, artefact control for LEDGF/p75-dependent integration inhibitor project, biochemical, HIV-1 IN multimerization; shares compounds with LEDGF integ inh; TR-FRET optical interference counterscreen; inhibition, % at 7.7 µM; 2,000 tested, under 10 active;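 active = inhibition above the mean over all tested compounds plus 3 SD, which no compound reached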;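 also: 0% = integrase with antibodies and DMSO and 100% = antibodies without integrase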
LEDGF integ conf: inhibitors of HIV-1 IN-LEDGF/p75 DNA integration, confirmation, biochemical, TR-FRET. shares compounds with LEDGF integ inh. TR-FRET LEDGF/p75-dependent HIV-1 integration. inhibition, % at 3.7 µM. 36% of 2,000 active. AID 1053136, 2014
An asterisk follows results filed as active; x = not tested or not shown; + = active, no number. Sampled rows, rich in hits. Any-hit rate of the full collection: about 1.9%. Rule as the data show it, unless noted: active = inhibition above about 14%; inactive = the rest.

SMILES	TDP2 inh	MBD2 inh	Tn6 DDE FP	LEDGF integ inh	DDE Tn7 FP inh	UHRF1 MBD2 ctr	UHRF1 DNA bind	MBD2 DBD conf	IN multimer up	TRFRET interf	LEDGF integ conf	others
COc1cccc2c1C(=O)c1c(O)c3c(c(O)c1C2=O)CC(O)(C(C)=O)CC3OC1CC(N(C)C)C(O)C(C)O1 (centres undefined)	-6	111*	+	14*	11	96*	101*	111*	3	-16	32*	DDE Tn6 FP ctr=-7;Tn6 DDE conf=93*
CCCCOCCCNC(=O)C[C@H]1C[C@@]2(C(=O)OC)C(=C[C@H](C3CCCC3)O[C@@H]2C)N(Cc2ccccc2)C1=O	2	-1	1	0	11	0	x	x	x	x	x
C=C(C)C(=O)Nc1cccc(C2=NOC3(C2)C[C@@H](C(N)=O)N(C(=O)/C(C)=C/C)C3)c1 (some centres undefined)	5	38*	1	39*	0	89*	91*	69*	57*	-285	52*
CC(C)c1cc(C(C)C)c(S(=O)(=O)N2CCCC(C(=O)NCc3cccs3)C2)c(C(C)C)c1 (centres undefined)	-10	-2	1	-6	-1	-1	x	x	x	x	x
O=C(O)c1ccc(-n2c(-c3cc(-c4ccco4)[nH]n3)n[nH]c2=S)cc1	12	27*	9	53*	-1	83*	73*	23*	10*	-52	42*
CCc1nnc(NC(=O)CN2CCN(Cc3ccccc3C)CC2)s1	6	3	-2	4	-6	-1	x	x	x	x	x
CCOC(=O)C1CSCCS(=O)(=O)N1Cc1cc(F)ccc1Br (centres undefined)	1	-3	2	4	7	-1	x	x	x	x	x
O=C(Nc1ccc2ncccc2c1)c1cc(-c2ccc(Cl)cc2)nc2ccccc12	-8	3	-2	0	6	0	x	x	x	x	x
COC(=O)/C(C(C)=O)=C(\C=C\N(C)C)N(C)C	-5	-1	5	0	-4	-2	x	x	x	x	x
COc1cc2c(cc1OC)-c1cc3ccc(OC)c(OC)c3c[n+]1CC2	-9	-14	0	-3	6	-17	x	x	x	x	x
COc1ccc(/C=N/NC(=O)c2cc(O)c(O)c(O)c2)cc1Cn1cc([N+](=O)[O-])cn1	4	15*	-6	69*	-3	28*	20	14*	54*	-270	87*
Cc1cccc(C)c1OC1(c2ccccc2)OC(=O)c2ccccc21 (centres undefined)	1	2	4	0	3	-4	x	x	x	x	x
CC(C)OC(=O)[C@@H](Cc1ccccc1)N[C@H](/C=C/c1ccccc1)[C@@H](O)Cc1ccccc1	-12	5	-8	0	3	3	x	x	x	x	x
O=C(O)c1ccc(-n2cccc2/C=C2/NC(=O)N(c3ccccc3)C2=O)cc1	-9	37*	-2	22*	-1	77*	72*	44*	14*	-72	31*
O=C1CCC(=O)c2ccc3c4c(ccc1c24)CC3	13	36*	6	44*	1	66*	6	1	-1	4	-1
CCCCN1Cc2c(nc3cc(-c4ccco4)[nH]n3c2=O)C1=O	-16	25*	-7	32*	-1	63*	7	4	4	-14	8
O=C(O)c1ccc(-n2cccc2/C=C2/NC(=O)N(c3cccc(Cl)c3)C2=O)cc1	-6	39*	-2	33*	-9	81*	78*	49*	13*	-63	31*
O=C(COC(=O)c1cncc(Br)c1)NCc1ccco1	-8	14*	3	16*	2	44*	26*	14*	7	-36	29*
Cc1ccc(C(=O)N2CCN(c3ccc(NC(=O)c4cc(C)cc(C)c4)cc3)CC2)cc1	4	0	3	1	1	-1	x	x	x	x	x
O=C1NC(=S)NC1=Cc1ccco1	0	21*	5	56*	-4	61*	19	4	7	-34	41*
CCN(CC)CCCNc1nc(-c2ccccc2)nc2ccccc12	6	3	8	-5	-8	6	x	x	x	x	x
NC(=O)c1c(N)[nH]c(C(=O)c2ccccc2)c1-c1ccc2c(c1)OCO2	-17	-1	4	2	-2	0	x	x	x	x	x
